From ChEMBL document CHEMBL2202974 (J Med Chem, 2011)

Experiments:
[1] = Drug uptake in monkey lateral temporal cortex at 6.2 mCi, iv administered as bolus dose followed by naloxone-treatment at 37 mins measured at 120 mins by PET imaging analysis; format: ADME, organism-based, Macaca mulatta; conditions: rhesus monkey, in vivo, 2 h
In short: (§1)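 Anesthetised rhesus monkey given iv bolus of radioligand; a high dose of naloxone was given at 37 min after radioligand. PET regional time-activity curves were expressed as %SUV.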

[2] = Drug uptake in monkey amygdala at 4.92 to 6.6 mCi, iv administered as bolus dose measured at 120 mins by PET imaging analysis; format: ADME, organism-based, Macaca mulatta; conditions: rhesus monkey, in vivo, 2 h
[3] = Drug uptake in monkey cerebellum at 6.2 mCi, iv administered as bolus dose followed by SB612111-treatment at 40 mins measured at 100 mins by PET imaging analysis; format: ADME, organism-based, Macaca mulatta; conditions: rhesus monkey, in vivo
In short: (§2)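 Anesthetised rhesus monkey given iv bolus of radioligand; the NOP antagonist was given at 40 min after radioligand to test displacement. PET regional time-activity curves were expressed as %SUV.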

[4] = Drug uptake in SB612111-pretreated monkey hypothalamus at 4.92 to 6.6 mCi, iv administered at 10 mins post SB612111-treatment measured within 10 mins by PET imaging analysis; format: ADME, organism-based, Macaca mulatta; conditions: rhesus monkey, in vivo
[5] = Drug uptake in SB612111-pretreated monkey caudate at 4.92 to 6.6 mCi, iv administered at 10 mins post SB612111-treatment measured within 10 mins by PET imaging analysis; format: ADME, organism-based, Macaca mulatta, Caudate nucleus; conditions: rhesus monkey, in vivo
[6] = Drug uptake in monkey hypothalamus at 4.92 to 6.6 mCi, iv administered as bolus dose measured at 120 mins by PET imaging analysis; format: ADME, organism-based, Macaca mulatta; conditions: rhesus monkey, in vivo, 2 h
[7] = Drug uptake in monkey lateral temporal cortex at 4.92 to 6.6 mCi, iv administered as bolus dose measured up to 20 mins by PET imaging analysis; format: ADME, organism-based, Macaca mulatta; conditions: rhesus monkey, in vivo
Plasma [8] = assay: Drug metabolism in SB612111-pretreated monkey plasma assessed as radiometabolite formation at 4.9 to 6.6 mCi, iv administered as bolus dose 10 mins post SB612111-treatment up to 100 mins; format: ADME, organism-based, Macaca mulatta; conditions: rhesus monkey, in vivo
[9] = Chemical stability of the compound in sodium phosphate buffer after 2 hrs at pH 7.4; format: physicochemical; conditions: read-out: Stability
[10] = Metabolic stability in monkey plasma at 4.9 to 6.6 mCi, iv administered as bolus dose up to 100 mins; format: ADME, organism-based, Macaca mulatta; conditions: rhesus monkey, read-out: Stability
In short: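 For baseline scans, male rhesus monkeys were immobilized with ketamine and kept under 1–3% isoflurane. Plasma sampled during the scan was extracted into acetonitrile, and the supernatant was analysed by HPLC for the parent fraction.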

Brain [11] = assay: Drug uptake in 129/S6 mouse brain at 0.6 nM after 120 mins by autoradiographic analysis; format: ADME, tissue-based
Plasma [12] = assay: Drug metabolism in monkey plasma assessed as radiometabolite formation at 4.9 to 6.6 mCi, iv administered as bolus dose up to 100 mins; format: ADME, organism-based, Macaca mulatta; conditions: rhesus monkey, in vivo
[13] = Metabolic stability in monkey blood for 0.5 hrs; format: ADME, tissue-based, Macaca mulatta; conditions: rhesus monkey, read-out: Stability
In short: (§3)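 The [11C]-labelled radioligand was incubated in vitro in monkey whole blood or monkey plasma for 0.5 h at room temperature. Stability was expressed as the percentage of radioactivity remaining as unchanged radioligand (n = 6).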

[14] = Drug uptake in monkey hypothalamus at 4.92 to 6.6 mCi, iv administered as bolus dose measured up to 20 mins by PET imaging analysis; format: ADME, organism-based, Macaca mulatta; conditions: rhesus monkey, in vivo
[15] = Drug uptake in monkey caudate at 6.2 mCi, iv administered as bolus dose followed by naloxone-treatment at 37 mins measured at 120 mins by PET imaging analysis; format: ADME, organism-based, Macaca mulatta, Caudate nucleus; conditions: rhesus monkey, in vivo, 2 h; in short: as §1
Brain [16] = assay: Drug uptake in NOP knockout mouse brain at 0.6 nM after 120 mins by autoradiographic analysis; format: ADME, tissue-based
[17] = Drug uptake in monkey amygdala at 6.2 mCi, iv administered as bolus dose followed by SB612111-treatment at 40 mins measured at 100 mins by PET imaging analysis; format: ADME, organism-based, Macaca mulatta; conditions: rhesus monkey, in vivo; in short: as §2
[18] = Drug uptake in monkey cerebellum at 4.92 to 6.6 mCi, iv administered as bolus dose measured up to 20 mins by PET imaging analysis; format: ADME, organism-based, Macaca mulatta; conditions: rhesus monkey, in vivo
[19] = Drug uptake in monkey lateral temporal cortex at 4.92 to 6.6 mCi, iv administered as bolus dose measured at 120 mins by PET imaging analysis; format: ADME, organism-based, Macaca mulatta; conditions: rhesus monkey, in vivo, 2 h
[20] = Drug uptake in monkey caudate at 4.92 to 6.6 mCi, iv administered as bolus dose measured at 120 mins by PET imaging analysis; format: ADME, organism-based, Macaca mulatta, Caudate nucleus; conditions: rhesus monkey, in vivo, 2 h
[21] = Drug uptake in monkey lateral temporal cortex at 6.2 mCi, iv administered as bolus dose followed by SB612111-treatment at 40 mins measured at 100 mins by PET imaging analysis; format: ADME, organism-based, Macaca mulatta; conditions: rhesus monkey, in vivo; in short: as §2
[22] = Drug uptake in SB612111-pretreated monkey amygdala at 4.92 to 6.6 mCi, iv administered at 10 mins post SB612111-treatment measured from 10 to 120 mins by PET imaging analysis; format: ADME, organism-based, Macaca mulatta; conditions: rhesus monkey, in vivo
[23] = Drug uptake in monkey hypothalamus at 6.2 mCi, iv administered as bolus dose followed by naloxone-treatment at 37 mins measured at 120 mins by PET imaging analysis; format: ADME, organism-based, Macaca mulatta; conditions: rhesus monkey, in vivo, 2 h; in short: as §1
[24] = Drug uptake in monkey caudate at 6.2 mCi, iv administered as bolus dose followed by SB612111-treatment at 40 mins measured at 100 mins by PET imaging analysis; format: ADME, organism-based, Macaca mulatta, Caudate nucleus; conditions: rhesus monkey, in vivo; in short: as §2
[25] = Drug uptake in monkey cerebellum at 4.92 to 6.6 mCi, iv administered as bolus dose measured at 120 mins by PET imaging analysis; format: ADME, organism-based, Macaca mulatta; conditions: rhesus monkey, in vivo, 2 h
[26] = Drug uptake in SB612111-pretreated monkey caudate at 4.92 to 6.6 mCi, iv administered at 10 mins post SB612111-treatment measured from 10 to 120 mins by PET imaging analysis; format: ADME, organism-based, Macaca mulatta, Caudate nucleus; conditions: rhesus monkey, in vivo
[27] = Drug uptake in monkey cerebellum at 6.2 mCi, iv administered as bolus dose followed by naloxone-treatment at 37 mins measured at 120 mins by PET imaging analysis; format: ADME, organism-based, Macaca mulatta; conditions: rhesus monkey, in vivo, 2 h; in short: as §1
[28] = Drug uptake in monkey amygdala at 6.2 mCi, iv administered as bolus dose followed by naloxone-treatment at 37 mins measured at 120 mins by PET imaging analysis; format: ADME, organism-based, Macaca mulatta; conditions: rhesus monkey, in vivo, 2 h; in short: as §1
[29] = Drug uptake in SB612111-pretreated monkey hypothalamus at 4.92 to 6.6 mCi, iv administered at 10 mins post SB612111-treatment measured from 10 to 120 mins by PET imaging analysis; format: ADME, organism-based, Macaca mulatta; conditions: rhesus monkey, in vivo
[30] = Drug uptake in monkey hypothalamus at 6.2 mCi, iv administered as bolus dose followed by SB612111-treatment at 40 mins measured at 100 mins by PET imaging analysis; format: ADME, organism-based, Macaca mulatta; conditions: rhesus monkey, in vivo; in short: as §2
[31] = Drug uptake in monkey amygdala at 4.92 to 6.6 mCi, iv administered as bolus dose measured up to 20 mins by PET imaging analysis; format: ADME, organism-based, Macaca mulatta; conditions: rhesus monkey, in vivo
[32] = Drug uptake in monkey caudate at 4.92 to 6.6 mCi, iv administered as bolus dose measured up to 20 mins by PET imaging analysis; format: ADME, organism-based, Macaca mulatta, Caudate nucleus; conditions: rhesus monkey, in vivo
[33] = Drug uptake in SB612111-pretreated monkey lateral temporal cortex at 4.92 to 6.6 mCi, iv administered at 10 mins post SB612111-treatment measured from 10 to 120 mins by PET imaging analysis; format: ADME, organism-based, Macaca mulatta; conditions: rhesus monkey, in vivo
[34] = Drug uptake in SB612111-pretreated monkey cerebellum at 4.92 to 6.6 mCi, iv administered at 10 mins post SB612111-treatment measured from 10 to 120 mins by PET imaging analysis; format: ADME, organism-based, Macaca mulatta; conditions: rhesus monkey, in vivo
[35] = Fraction unbound in human plasma; format: ADME, cell-free
In short: (§4)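 Plasma free fraction of the radioligand measured in vitro. Monkey: 3 samples from each of two monkeys (n = 6). Human: pooled plasma, three samples from each of two subjects.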

[36] = Drug uptake in SB612111-pretreated monkey lateral temporal cortex at 4.92 to 6.6 mCi, iv administered at 10 mins post SB612111-treatment measured within 10 mins by PET imaging analysis; format: ADME, organism-based, Macaca mulatta; conditions: rhesus monkey, in vivo
[37] = Fraction unbound in monkey plasma; format: ADME, cell-free, Macaca mulatta; conditions: rhesus monkey; in short: as §4
[38] = Metabolic stability in monkey plasma for 0.5 hrs; format: ADME, cell-free, Macaca mulatta; conditions: rhesus monkey, read-out: Stability; in short: as §3
Plasma [39] = assay: Metabolic stability in SB612111-pretreated monkey plasma at 4.9 to 6.6 mCi, iv administered as bolus dose 10 mins post SB612111-treatment up to 100 mins; format: ADME, organism-based, Macaca mulatta; conditions: rhesus monkey, in vivo
In short: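 Preblock scans were run in the same anesthetized (ketamine, isoflurane) rhesus monkeys about 3 h after the baseline scan. Plasma was extracted into acetonitrile, and the supernatant was analysed by HPLC to give the percentage of radioactivity present as unchanged radioligand over time.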

[40] = Drug uptake in SB612111-pretreated monkey cerebellum at 4.92 to 6.6 mCi, iv administered at 10 mins post SB612111-treatment measured within 10 mins by PET imaging analysis; format: ADME, organism-based, Macaca mulatta; conditions: rhesus monkey, in vivo
[41] = Drug uptake in SB612111-pretreated monkey amygdala at 4.92 to 6.6 mCi, iv administered at 10 mins post SB612111-treatment measured within 10 mins by PET imaging analysis; format: ADME, organism-based, Macaca mulatta; conditions: rhesus monkey, in vivo

[11CH3]NC(=O)[C@@H](Cc1ccccc1F)CN1CCC2(CC1)OCCc1cc(F)sc12
Drug uptake [1]: Not Active
Drug uptake [2]: Not Active
Drug uptake [3]: Not Active
Drug uptake [4]: Active
Drug uptake [5]: Active
Drug uptake [6]: Not Active
Drug uptake [7]: Active
Drug metabolism (Plasma [8]): Active
remaining at 2 h [9]: 98.9%
remaining at 100 min [10]: 94.9%
Drug uptake (Brain [11]): Active
Drug metabolism (Plasma [12]): Active
remaining at 0.5 h [13]: 100%
Drug uptake [14]: Active
Drug uptake [15]: Not Active
Drug uptake (Brain [16]): Not Active
Drug uptake [17]: Not Active
Drug uptake [18]: Active
Drug uptake [19]: Not Active
Drug uptake [20]: Not Active
Drug uptake [21]: Not Active
Drug uptake [22]: Not Active
Drug uptake [23]: Not Active
Drug uptake [24]: Not Active
Drug uptake [25]: Not Active
Drug uptake [26]: Not Active
Drug uptake [27]: Not Active
Drug uptake [28]: Not Active
Drug uptake [29]: Not Active
Drug uptake [30]: Not Active
Drug uptake [31]: Active
Drug uptake [32]: Active
Drug uptake [33]: Not Active
Drug uptake [34]: Not Active
fraction unbound [35]: 0.11
Drug uptake [36]: Active
fraction unbound [37]: 0.113
remaining at 0.5 h [38]: 99.9%
Stability (Plasma [39]): 94.9%
Drug uptake [40]: Active
Drug uptake [41]: Active
